Source: ChEMBL document CHEMBL4431354, “Piperazic acid derivatives inhibit Gli1 in Hedgehog signaling pathway” (Bioorg Med Chem Lett, 2016)
Active and inactive are the calls of the source. The rule behind the calls is not given here.

Assays:
[1] = system: Shh Light II; test: Cell cycle arrest in mouse Shh Light2 cells assessed as accumulation at G0/G1 phase at 10 uM after 30 to 48 hrs by propidium iodide staining-based flow cytometry (reference value: 86.2%); type: functional
[2] = system: Shh Light II; test: Cell cycle arrest in mouse Shh Light2 cells assessed as accumulation at G2/M phase at 10 uM after 30 to 48 hrs by propidium iodide staining-based flow cytometry (reference value: 6.7%); type: functional
[3] = system: Shh Light II; test: Cell cycle arrest in mouse Shh Light2 cells assessed as accumulation at S phase at 10 uM after 30 to 48 hrs by propidium iodide staining-based flow cytometry (reference value: 3.6%); type: functional
[4] = system: Shh Light II; test: Cell cycle arrest in mouse Shh Light2 cells assessed as accumulation at subG0 phase at 10 uM after 30 to 48 hrs by propidium iodide staining-based flow cytometry (reference value: 3.4%); type: functional
[5] = molecular target: T1, Zinc finger protein GLI1 (Homo sapiens) (UniProt P08151); test: Inhibition of Shh-N-induced Gli1 (unknown origin) expressed in mouse Shh Light2 cells assessed as Gli1-mediated mediated transcription at 50 uM incubated for 30 hrs by firefly luciferase assay; type: cell-based
T1 sequence (whole entry): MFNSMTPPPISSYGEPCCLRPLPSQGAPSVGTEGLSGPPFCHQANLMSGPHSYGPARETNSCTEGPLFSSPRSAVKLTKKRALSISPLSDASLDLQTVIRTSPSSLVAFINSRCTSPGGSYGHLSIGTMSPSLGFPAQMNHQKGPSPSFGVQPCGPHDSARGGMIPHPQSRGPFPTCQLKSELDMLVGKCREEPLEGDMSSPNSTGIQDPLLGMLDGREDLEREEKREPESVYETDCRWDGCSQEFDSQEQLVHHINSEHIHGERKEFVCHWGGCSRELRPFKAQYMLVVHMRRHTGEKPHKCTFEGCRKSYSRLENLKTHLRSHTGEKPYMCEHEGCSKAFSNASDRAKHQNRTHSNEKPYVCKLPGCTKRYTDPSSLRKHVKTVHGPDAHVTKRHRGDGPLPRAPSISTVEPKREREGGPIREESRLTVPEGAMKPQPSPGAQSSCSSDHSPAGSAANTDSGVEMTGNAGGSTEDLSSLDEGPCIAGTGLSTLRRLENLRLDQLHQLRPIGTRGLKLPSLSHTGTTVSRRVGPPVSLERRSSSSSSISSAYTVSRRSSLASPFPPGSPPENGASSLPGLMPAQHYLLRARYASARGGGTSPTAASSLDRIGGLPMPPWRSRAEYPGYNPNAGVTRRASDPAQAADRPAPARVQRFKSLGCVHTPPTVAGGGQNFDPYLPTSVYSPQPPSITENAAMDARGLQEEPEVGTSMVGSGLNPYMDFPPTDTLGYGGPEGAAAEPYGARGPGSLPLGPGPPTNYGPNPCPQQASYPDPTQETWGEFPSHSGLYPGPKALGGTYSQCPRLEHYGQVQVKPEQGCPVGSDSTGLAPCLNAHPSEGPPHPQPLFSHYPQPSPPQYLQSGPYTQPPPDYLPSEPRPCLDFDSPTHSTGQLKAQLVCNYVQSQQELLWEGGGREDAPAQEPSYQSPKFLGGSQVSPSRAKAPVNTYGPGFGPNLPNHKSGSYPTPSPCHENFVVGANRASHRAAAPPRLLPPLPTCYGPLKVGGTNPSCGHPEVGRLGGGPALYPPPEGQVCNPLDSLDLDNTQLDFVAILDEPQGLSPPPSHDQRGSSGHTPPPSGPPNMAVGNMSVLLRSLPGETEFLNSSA
Outline: (§1)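 Shh-LIGHT2 cells (NIH-3T3 clone stably carrying Gli-dependent firefly and constitutive Renilla luciferase) treated 30 h with graded compound concentrations in Shh-N conditioned medium; firefly luminescence read as percent inhibition versus Shh-N-stimulated DMSO control. Cyclopamine 10 µM positive control. Three independent experiments in triplicate, mean ± SD.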

[6] = molecular target: T1, Zinc finger protein GLI1 (Homo sapiens); test: Inhibition of Gli1 (unknown origin) expression in mouse Shh Light2 cells at 100 uM by Western blot analysis; type: cell-based
Outline: (§2)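 Gli1 protein immunoblotted in Shh-N-stimulated Shh-LIGHT2 cells after treatment with varying doses or 100 µM compound; GAPDH loading control; Shh-N-stimulated DMSO-treated cells as control; cyclopamine 10 µM positive control.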

[7] = system: Shh Light II; test: Cytotoxicity against mouse Shh Light2 cells up to 150 uM after 40 hrs by MTT assay; type: cell-based
Outline: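 MTT viability in Shh-LIGHT2 cells (NIH-3T3 clone with Gli-dependent firefly and constitutive Renilla luciferase reporters) after 40 h exposure to doses up to 150 μM, under the same conditions as the Hh reporter assay.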

[8] = system: Shh Light II; test: Effect on Smo expression in mouse Shh Light2 cells at 75 to 100 uM after 24 hrs by Western blot analysis; type: functional, cell-based
[9] = system: Shh Light II; test: Effect on Ptch1 expression in mouse Shh Light2 cells at 75 to 100 uM after 24 hrs by Western blot analysis; type: functional, cell-based
[10] = system: Shh Light II; test: Effect on SuFu expression in mouse Shh Light2 cells at 75 to 100 uM after 24 hrs by Western blot analysis; type: functional, cell-based
[11] = system: Shh Light II; test: Effect on SHH expression in mouse Shh Light2 cells at 75 to 100 uM after 24 hrs by Western blot analysis; type: functional, cell-based
[12] = molecular target: T1, Zinc finger protein GLI1 (Homo sapiens); test: Inhibition of Gli1 (unknown origin) expression in mouse Shh Light2 cells at 1 to 100 uM by Western blot analysis; type: cell-based; outline: as §2
[13] = system: Shh Light II; test: Cell cycle arrest in mouse Shh Light2 cells assessed as accumulation at G0/G1 phase at 30 uM after 30 to 48 hrs by propidium iodide staining-based flow cytometry (reference value: 86.2%); type: functional
[14] = system: Shh Light II; test: Cell cycle arrest in mouse Shh Light2 cells assessed as accumulation at G2/M phase at 30 uM after 30 to 48 hrs by propidium iodide staining-based flow cytometry (reference value: 6.7%); type: functional
[15] = system: Shh Light II; test: Cell cycle arrest in mouse Shh Light2 cells assessed as accumulation at S phase at 30 uM after 30 to 48 hrs by propidium iodide staining-based flow cytometry (reference value: 3.6%); type: functional
[16] = system: Shh Light II; test: Cell cycle arrest in mouse Shh Light2 cells assessed as accumulation at subG0 phase at 30 uM after 30 to 48 hrs by propidium iodide staining-based flow cytometry (reference value: 3.4%); type: functional
[17] = system: Shh Light II; test: Cell cycle arrest in mouse Shh Light2 cells assessed as accumulation at G0/G1 phase at 100 uM after 30 to 48 hrs by propidium iodide staining-based flow cytometry (reference value: 86.2%); type: functional
[18] = system: Shh Light II; test: Cell cycle arrest in mouse Shh Light2 cells assessed as accumulation at G2/M phase at 100 uM after 30 to 48 hrs by propidium iodide staining-based flow cytometry (reference value: 6.7%); type: functional
[19] = system: Shh Light II; test: Cell cycle arrest in mouse Shh Light2 cells assessed as accumulation at S phase at 100 uM after 30 to 48 hrs by propidium iodide staining-based flow cytometry (reference value: 3.6%); type: functional
[20] = system: Shh Light II; test: Cell cycle arrest in mouse Shh Light2 cells assessed as accumulation at subG0 phase at 100 uM after 30 to 48 hrs by propidium iodide staining-based flow cytometry (reference value: 3.4%); type: functional
[21] = system: Shh Light II; test: Effect on SHH expression in mouse Shh Light2 cells at 25 to 50 uM after 24 hrs by Western blot analysis; type: functional, cell-based
Outline: (§3)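 Shh-LIGHT2 cells treated 24 h, then SHH and SuFu protein levels assessed by western blotting.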

[22] = system: Shh Light II; test: Effect on SuFu expression in mouse Shh Light2 cells at 25 to 50 uM after 24 hrs by Western blot analysis; type: functional, cell-based; outline: as §3
[23] = system: Shh Light II; test: Effect on Ptch1 expression in mouse Shh Light2 cells at 25 to 50 uM after 24 hrs by Western blot analysis; type: functional, cell-based
[24] = species: Mus musculus; conditions: 0.5 to 50 uM
[25] = molecular target: T1, Zinc finger protein GLI1 (Homo sapiens); test: Inhibition of Shh-N-induced Gli1 (unknown origin) expressed in mouse Shh Light2 cells assessed as Gli1-mediated mediated transcription up to 50 uM incubated for 30 hrs by firefly luciferase assay; type: cell-based; outline: as §1

CC1=C2C[C@H]3[C@@H](CC=C4C[C@@H](O)CC[C@@]43C)[C@@H]2CC[C@]12O[C@@H]1C[C@H](C)CN[C@H]1[C@H]2C [CYCLOPAMINE]
Activity [1]: 84.1% | Activity [2]: 7.7% | Activity [3]: 4.7% | Activity [4]: 3.2%

O=C(O)C1CCCCNN1 (configuration not stated)
inhibition [5]: inactive | inhibition [6]: inactive

O=C(O)C1CCCNN1 (configuration not stated)
Activity [7]: Non-Toxic | Activity [8]: inactive | Activity [9]: inactive | Activity [10]: inactive | Activity [11]: inactive | inhibition [5]: < 50% | inhibition [12]: Dose-dependent effect | Activity [13]: 82.9% | Activity [14]: 7.8% | Activity [15]: 4.4% | Activity [16]: 4.7% | Activity [17]: 81.3% | Activity [18]: 8.3% | Activity [19]: 4.9% | Activity [20]: 5.2%

NC(=O)C1CCCNN1 (configuration not stated)
Activity [21]: inactive | Activity [7]: Non-Toxic | Activity [22]: inactive | Activity [23]: inactive | inhibition [24]: inactive

CN(C)C(=O)C1CCCNN1 (configuration not stated)
Activity [21]: inactive | Activity [7]: Non-Toxic | Activity [22]: inactive | Activity [23]: inactive | inhibition [24]: inactive

COC(=O)C1CCCNN1 (configuration not stated)
inhibition [5]: inactive | inhibition [6]: inactive

O=C(O)C1CCCCN1 (configuration not stated)
inhibition [25]: inactive | inhibition [12]: inactive

COC(=O)C1CCCCNN1 (configuration not stated)
inhibition [5]: inactive | inhibition [6]: inactive
